T cruzi intra: intracellular Trypanosoma cruzi inhibition. intracellular Trypanosoma cruzi in host cells, plate reader. activity score (inhibition), % at 5.01 µM. actives 4.9% (n = 22,000); in the data active = activity score above about 55%; inconclusive = no clear call, values can overlap the other calls;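 also: parasites and compound incubated about four days before reading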
YB-1 expr inh: YB-1 expression inhibition; U2OS, qRT-PCR YB-1 vs CDIP delta delta Cp, 16 h; hits give high values; zero = DMSO, each unit about twofold; delta delta Cp (YB-1 minus CDIP) (no concentration beside the values); actives 0.37% (n = 30,000); AID 434959;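 active = delta delta Cp rounded down to an integer at or above 3, about 3 SD of DMSO wells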;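 also: higher means less YB-1 transcript or more CDIP transcript relative to DMSO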
INS-1E ATP HTS: rescue of cytokine-induced death in INS-1E beta cells. protection from cytokine-induced ATP loss, % at 10 µM. INS-1E cytokine-induced death, ATP luminescence, 48 h; normalised: neutral wells 0, positive control 100. actives 0.1% (n = 20,000);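 active = mean replicate protection from cytokine-induced ATP loss at least 50% and at least 75% of replicates each reaching 50%; inconclusive = meets only one of the two criteria, mean or replicate share; inactive = fails both the mean and replicate share criteria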
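Test system: INS-1E rat cells | Quantity: 8000 cells per well | Medium: Phenol-red-free RPMI with 5% fetal bovine serum | Reagent: Cytokine cocktail of IFN-γ, TNF-α and IL-1β | Doses: One compound concentration, pin transfer | Timing: 48 h co-treatment, 10 min post-lysis read | Technique: Luminescent ATP assay (CellTiter-Glo)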
A number is an active result; – = inactive; ? = inconclusive; · = no result given. Only a selection was taken, and hits are over-represented in it overall.

SMILES	T cruzi intra	YB-1 expr inh	INS-1E ATP HTS
C[C@@H]1CN([C@H](C)CO)C(=O)c2cccc(NC(=O)CCCCCC(=O)Nc3ccccc3N)c2O[C@H]1CN(C)Cc1ccc(-c2ccccc2)cc1	71	–	–
C[C@H](CO)N1C[C@H](C)[C@H](CN(C)C)Oc2ncc(-c3cc4ccccc4o3)cc2C1=O	85	–	·
C[C@@H]1CN([C@@H](C)CO)C(=O)c2cccc(NC(=O)c3ccncc3)c2O[C@H]1CN(C)C(=O)NC1CCCCC1	–	–	–
Cc1sc2nc(C(=O)Oc3ccc(F)cc3)cc(N)c2c1C	·	–	·
COc1ccc(S(=O)(=O)N(C)C[C@@H]2Oc3ncc(-c4cc5ccccc5o4)cc3C(=O)N([C@H](C)CO)C[C@@H]2C)cc1	–	–	–
O=S(=O)(/N=C1\SCCN1S(=O)(=O)c1ccc(Cl)cc1)c1ccc(Cl)cc1	·	–	·
C[C@H](CO)N1C[C@H](C)[C@H](CN(C)Cc2ccc(C(F)(F)F)cc2)Oc2ccc(NC(=O)Nc3cccc4ccccc34)cc2CC1=O	79.3	–	–
C[C@H](CO)N1C[C@H](C)[C@H](CN(C)Cc2ccc(-c3ccccc3)cc2)Oc2c(NS(=O)(=O)c3ccc(F)cc3)cccc2C1=O	58	–	–
O=C(Nc1ccc(Cl)c(C(F)(F)F)c1)C(=S)NCc1ccco1	·	–	·
Cc1ccc(S(=O)(=O)Nc2ccc3c(c2)CC(=O)N([C@@H](C)CO)C[C@H](C)[C@@H](CN(C)S(=O)(=O)c2ccc(C)cc2)O3)cc1	–	–	–
C[C@@H]1CN([C@H](C)CO)C(=O)Cc2cc(NC(=O)C3CCCCC3)ccc2O[C@H]1CN(C)Cc1ccc(C(F)(F)F)cc1	58.0	–	–
C[C@@H]1CN([C@H](C)CO)C(=O)Cc2cc(NC(=O)CCCCCC(=O)Nc3ccccc3N)ccc2O[C@@H]1CN(C)Cc1ccc(-c2ccccc2)cc1	–	–	–
C=Cc1c(S(C)(=O)=O)sc(C(=O)Oc2ccccc2)c1C	·	–	·
C[C@@H]1CCCCO[C@@H](CN(C)Cc2ccccc2)[C@@H](C)CN([C@H](C)CO)C(=O)c2cc(NC(=O)Nc3ccccc3)ccc2O1	–	–	–
COc1cccc(-c2cnc3c(c2)C(=O)N([C@H](C)CO)C[C@H](C)[C@H](CN(C)S(C)(=O)=O)O3)c1	–	–	·
C[C@@H]1CN([C@@H](C)CO)C(=O)c2cccc(NC(=O)Nc3ccc(C(F)(F)F)cc3)c2O[C@@H]1CN(C)C(=O)Nc1ccc(C(F)(F)F)cc1	88	–	–
C[C@H](CO)N1C[C@H](C)[C@H](CN(C)C)Oc2c(NC(=O)c3ccncc3)cccc2C1=O	–	3.6	–
C[C@H](CO)N1C[C@H](C)[C@H](CN(C)C(=O)NC2CCCCC2)Oc2ncc(C#Cc3ccc(C(F)(F)F)cc3)cc2C1=O	88	–	–
C[C@H]1CN([C@@H](C)CO)C(=O)c2cccc(NC(=O)Nc3ccccc3)c2O[C@H]1CN(C)S(=O)(=O)c1ccccc1	–	–	–
C[C@@H]1CN([C@@H](C)CO)C(=O)Cc2cc(NC(=O)Nc3ccc4c(c3)OCO4)ccc2O[C@@H]1CN(C)C(=O)Nc1ccc(C(F)(F)F)cc1	–	–	–
C[C@@H]1CN([C@@H](C)CO)C(=O)Cc2cc(NC(=O)Nc3ccc4c(c3)OCO4)ccc2O[C@@H]1CN(C)Cc1ccc(C(F)(F)F)cc1	67.7	–	–
C[C@H](CO)N1C[C@H](C)[C@H](CN(C)Cc2ccc(Oc3ccccc3)cc2)Oc2c(NC(=O)c3ccncc3)cccc2C1=O	60	–	–
C[C@@H]1CN([C@@H](C)CO)C(=O)c2cc(NC(=O)Nc3cccc4ccccc34)ccc2O[C@@H]1CN(C)Cc1ccc2c(c1)OCO2	55.6	–	–
COc1ccc(NC(=O)Nc2ccc3c(c2)CC(=O)N([C@H](C)CO)C[C@H](C)[C@H](CN(C)Cc2ccc(Cl)c(Cl)c2)O3)cc1	–	–	–
O=C1C2=C(NC(=S)NC2c2ccccc2)c2ccccc21 (stereo unspecified)	·	–	·
SMILES	T cruzi intra	YB-1 expr inh	INS-1E ATP HTS
C[C@H](CO)N1C[C@H](C)[C@H](CN(C)Cc2ccc(C(=O)Nc3ccccc3N)cc2)Oc2ccc(NC(=O)C3CCCCC3)cc2CC1=O	61.4	–	–
COc1ccc(-n2ncc(NC(=O)Nc3ccc4c(c3)OCCCO4)c2C)cc1	·	–	·
CC(c1ccco1)N(C(=O)c1sc2ccccc2c1Cl)c1ccccn1 (stereo unspecified)	·	–	·
C[C@@H]1CN([C@@H](C)CO)C(=O)Cc2cc(NC(=O)Nc3ccc(F)cc3)ccc2O[C@@H]1CN(C)Cc1ccc(Cl)c(Cl)c1	66.6	–	–
CCCc1c(C(=O)OCC)c(C(=O)OCC)c2c(-c3ccccc3)nc(N3CCOCC3)nn12	·	3.2	·
C[C@H](CO)N1C[C@H](C)[C@H](CN(C)Cc2ccc(Oc3ccccc3)cc2)Oc2ccc(NC(=O)Cc3cn(C)c4ccccc34)cc2CC1=O	–	–	–
COC(=O)C1CCCN1S(=O)(=O)c1ccccc1 (stereo unspecified)	·	–	·
C[C@@H]1CN([C@@H](C)CO)C(=O)c2cccc(NC(=O)Nc3cccc4ccccc34)c2O[C@H]1CN(C)C(=O)Nc1ccccc1	–	–	–
C[C@@H]1CN([C@H](C)CO)C(=O)Cc2cc(NC(=O)Nc3cccc4ccccc34)ccc2O[C@H]1CN(C)Cc1ccc(C(=O)O)cc1	–	–	–
COc1ccc2c(c1)c(=O)oc1cc(OC(C)C)ccc12	·	–	·
C[C@@H]1CCCCO[C@H](CN(C)C(=O)C2CCCCC2)[C@@H](C)CN([C@H](C)CO)C(=O)c2cc(NC(=O)Nc3ccc(C(F)(F)F)cc3)ccc2O1	61	–	–
Cc1noc(COc2ccccc2)c1C(=O)Sc1ccc(F)cc1F	·	–	·
C[C@H]1CN([C@@H](C)CO)C(=O)c2cccc(NS(=O)(=O)c3ccc(Cl)cc3)c2O[C@H]1CN(C)Cc1ccc(-c2ccccc2)cc1	59	–	–
C[C@@H]1CN([C@H](C)CO)C(=O)c2cc(NC(=O)Nc3cccc4ccccc34)ccc2O[C@@H]1CN(C)Cc1ccc2c(c1)OCO2	–	–	–
CCOC(=O)c1cnc(S/C=C/C(=O)c2ccc(C)cc2)nc1N	·	–	·
C[C@@H]1CN([C@H](C)CO)C(=O)c2cccc(NC(=O)c3ccncc3)c2O[C@H]1CN(C)Cc1ccc(C(=O)O)cc1	–	–	–
C[C@H]1CN([C@@H](C)CO)C(=O)c2cc(NC(=O)Nc3ccc(C(F)(F)F)cc3)ccc2O[C@H]1CN(C)Cc1ccc(Oc2ccccc2)cc1	80	–	–

Screening results: PubChem BioAssay, Broad Institute
